Source: ChEMBL document CHEMBL1138748, “A prodrug approach toward the development of water soluble fluoroquinolones and structure--activity relationships of quinoline-3-carboxylic acids” (2004)
≈ marks a conversion by molar mass, not a printed value.

How the values were obtained:
Format in all cases: functional
Enterococcus faecalis = assay: Antibacterial activity against Enterococcus faecalis strain 29212
In short: (§1)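 Broth microdilution MIC run to NCCLS standards: serial 2-fold dilutions in cation-adjusted Mueller–Hinton broth, inoculum ~5 × 10^5 CFU/mL, incubated 35 °C for 18–24 h. Trays were read by eye, and the MIC was taken as the lowest concentration giving complete growth inhibition (no visible turbidity).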

Pseudomonas aeruginosa = assay: Antibacterial activity against Pseudomonas aeruginosa strain 27853; in short: as §1
Staphylococcus aureus [1] = assay: Antibacterial activity against Staphylococcus aureus strain St au 29213; in short: as §1
Staphylococcus aureus [2] = assay: Antibacterial activity against Staphylococcus aureus strain St au 33591 MRSA; in short: as §1
Escherichia coli = assay: Antibacterial activity against Escherichia coli strain 25922; in short: as §1

| SMILES | MIC (Enterococcus faecalis) [µg/mL] | MIC (Pseudomonas aeruginosa) [µg/mL] | MIC (Staphylococcus aureus [1]) [µg/mL] | MIC (Staphylococcus aureus [2]) [µg/mL] | MIC (Escherichia coli) [µg/mL] |
| --- | --- | --- | --- | --- | --- |
| O=C(O)c1cn(-c2ccc(O)cc2)c2cc(N3CC4CC3CN4)c(F)cc2c1=O (stereo not given) | 12.5 (≈ 31.6 µM) | 6.25 (≈ 15.8 µM) | 0.78 (≈ 1.97 µM) | 0.78 (≈ 1.97 µM) | 1.56 (≈ 3.95 µM) |
| CN1CCN(c2nc3c(cc2F)c(=O)c(C(=O)O)cn3-c2ccc(O)cc2)CC1 | 1.56 (≈ 3.92 µM) | 3.13 (≈ 7.86 µM) | 0.2 (≈ 0.502 µM) | 0.2 (≈ 0.502 µM) | 0.05 (≈ 0.126 µM) |
| COc1c(N2CCN(C)CC2)c(F)cc2c(=O)c(C(=O)O)cn(-c3ccc(O)cc3)c12 | 3.13 (≈ 7.32 µM) | 3.13 (≈ 7.32 µM) | 0.4 (≈ 0.936 µM) | 0.4 (≈ 0.936 µM) | 0.1 (≈ 0.234 µM) |
| C[C@@H]1CN(c2cc3c(cc2F)c(=O)c(C(=O)O)cn3-c2ccc(O)cc2)C[C@H]1N | 1.56 (≈ 3.93 µM) | 1.56 (≈ 3.93 µM) | 0.2 (≈ 0.503 µM) | 0.2 (≈ 0.503 µM) | 0.2 (≈ 0.503 µM) |
| COc1c(N2C[C@@H]3[C@@H](N)[C@@H]3C2)c(F)cc2c(=O)c(C(=O)O)cn(-c3ccc(O)cc3)c12 | 1.56 (≈ 3.67 µM) | 1.56 (≈ 3.67 µM) | 0.1 (≈ 0.235 µM) | 0.1 (≈ 0.235 µM) | 0.1 (≈ 0.235 µM) |
| O=C(O)c1cn(-c2ccc(O)cc2)c2nc(N3CCNCC3)c(F)cc2c1=O | 12.5 (≈ 32.5 µM) | 3.13 (≈ 8.14 µM) | 1.56 (≈ 4.06 µM) | 1.56 (≈ 4.06 µM) | 1.56 (≈ 4.06 µM) |
| C[C@@H]1CN(c2cc3c(cc2F)c(=O)c(C(=O)O)cn3-c2ccc(O)cc2)C[C@H](C)N1 | 3.13 (≈ 7.61 µM) | 3.13 (≈ 7.61 µM) | 0.2 (≈ 0.486 µM) | 0.4 (≈ 0.972 µM) | 0.1 (≈ 0.243 µM) |
| N[C@@H]1[C@H]2CN(c3cc4c(cc3F)c(=O)c(C(=O)O)cn4-c3ccc(O)cc3)C[C@@H]12 | 1.56 (≈ 3.95 µM) | 3.13 (≈ 7.92 µM) | 0.1 (≈ 0.253 µM) | 0.1 (≈ 0.253 µM) | 0.2 (≈ 0.506 µM) |
| COc1c(N2CC3CCCN(C)C3C2)c(F)cc2c(=O)c(C(=O)O)cn(-c3ccc(O)cc3)c12 (stereo not given) | 12.5 (≈ 26.7 µM) | 6.25 (≈ 13.4 µM) | 0.78 (≈ 1.67 µM) | 1.56 (≈ 3.34 µM) | 0.4 (≈ 0.856 µM) |
| C[C@H](N)[C@H]1CCN(c2cc3c(cc2F)c(=O)c(C(=O)O)cn3-c2ccc(O)cc2)C1 | 3.13 (≈ 7.61 µM) | 25 (≈ 60.8 µM) | 0.4 (≈ 0.972 µM) | 0.78 (≈ 1.9 µM) | 1.56 (≈ 3.79 µM) |
| N[C@H]1CN(c2cc3c(cc2F)c(=O)c(C(=O)O)cn3-c2ccc(O)cc2)CC12CC2 | 6.25 (≈ 15.3 µM) | 6.25 (≈ 15.3 µM) | 0.4 (≈ 0.977 µM) | 0.78 (≈ 1.91 µM) | 0.78 (≈ 1.91 µM) |
| COc1c(N2C[C@@H](N)C3(CC3)C2)c(F)cc2c(=O)c(C(=O)O)cn(-c3ccc(O)cc3)c12 | 6.25 (≈ 14.2 µM) | 3.13 (≈ 7.12 µM) | 0.78 (≈ 1.77 µM) | 0.78 (≈ 1.77 µM) | 0.4 (≈ 0.91 µM) |
| COc1c(N2C[C@@H](C)N[C@@H](C)C2)c(F)cc2c(=O)c(C(=O)O)cn(-c3ccc(O)cc3)c12 | 50 (≈ 113 µM) | 50 (≈ 113 µM) | 3.13 (≈ 7.09 µM) | 6.25 (≈ 14.2 µM) | 1.56 (≈ 3.53 µM) |
| NCC1CCN(c2cc3c(cc2F)c(=O)c(C(=O)O)cn3-c2ccc(O)cc2)C1 (stereo not given) | 6.25 (≈ 15.7 µM) | 25 (≈ 62.9 µM) | 0.4 (≈ 1.01 µM) | 0.78 (≈ 1.96 µM) | 1.56 (≈ 3.93 µM) |
| O=C(O)c1cn(-c2ccc(O)cc2)c2cc(N3CC4CCCNC4C3)c(F)cc2c1=O (stereo not given) | 3.13 (≈ 7.39 µM) | 6.25 (≈ 14.8 µM) | 0.4 (≈ 0.945 µM) | 0.4 (≈ 0.945 µM) | 1.56 (≈ 3.68 µM) |
| CC1CNCCN1c1nc2c(cc1F)c(=O)c(C(=O)O)cn2-c1ccc(O)cc1 (stereo not given) | 6.25 (≈ 15.7 µM) | 6.25 (≈ 15.7 µM) | 0.78 (≈ 1.96 µM) | 0.78 (≈ 1.96 µM) | 0.78 (≈ 1.96 µM) |
| NC1CCN(c2nc3c(cc2F)c(=O)c(C(=O)O)cn3-c2ccc(O)cc2)C1 (stereo not given) | > 50 | 1.56 (≈ 4.06 µM) | 0.78 (≈ 2.03 µM) | 0.78 (≈ 2.03 µM) | 1.56 (≈ 4.06 µM) |

Second part, the compound after the results:

| MIC (Enterococcus faecalis) [µg/mL] | MIC (Pseudomonas aeruginosa) [µg/mL] | MIC (Staphylococcus aureus [1]) [µg/mL] | MIC (Staphylococcus aureus [2]) [µg/mL] | MIC (Escherichia coli) [µg/mL] | SMILES |
| --- | --- | --- | --- | --- | --- |
| 0.78 (≈ 1.91 µM) | 1.56 (≈ 3.81 µM) | 0.2 (≈ 0.488 µM) | 0.1 (≈ 0.244 µM) | 0.2 (≈ 0.488 µM) | N[C@@H]1CN(c2cc3c(cc2F)c(=O)c(C(=O)O)cn3-c2ccc(O)cc2)CC12CC2 |
| 1.56 (≈ 3.57 µM) | 12.5 (≈ 28.6 µM) | 0.2 (≈ 0.457 µM) | 0.2 (≈ 0.457 µM) | 3.13 (≈ 7.15 µM) | N[C@@H]1CCC[C@@H]2CN(c3cc4c(cc3F)c(=O)c(C(=O)O)cn4-c3ccc(O)cc3)C[C@@H]21 |
| 3.13 (≈ 8.16 µM) | 1.56 (≈ 4.07 µM) | 0.4 (≈ 1.04 µM) | 0.4 (≈ 1.04 µM) | 0.4 (≈ 1.04 µM) | NC1CCN(c2cc3c(cc2F)c(=O)c(C(=O)O)cn3-c2ccc(O)cc2)C1 (stereo not given) |
| > 50 | 12.5 (≈ 29.4 µM) | 6.25 (≈ 14.7 µM) | 3.13 (≈ 7.36 µM) | 6.25 (≈ 14.7 µM) | COc1c(N2CC3CC2CN3)c(F)cc2c(=O)c(C(=O)O)cn(-c3ccc(O)cc3)c12 (stereo not given) |
| 25 (≈ 58.5 µM) | 50 (≈ 117 µM) | 3.13 (≈ 7.32 µM) | 3.13 (≈ 7.32 µM) | 6.25 (≈ 14.6 µM) | COc1c(N2CCC(CN)C2)c(F)cc2c(=O)c(C(=O)O)cn(-c3ccc(O)cc3)c12 (stereo not given) |
| 25 (≈ 60.5 µM) | 6.25 (≈ 15.1 µM) | 1.56 (≈ 3.77 µM) | 1.56 (≈ 3.77 µM) | 1.56 (≈ 3.77 µM) | COc1c(N2CCC(N)C2)c(F)cc2c(=O)c(C(=O)O)cn(-c3ccc(O)cc3)c12 (stereo not given) |
| 25 (≈ 60.5 µM) | 6.25 (≈ 15.1 µM) | 0.2 (≈ 0.484 µM) | 0.4 (≈ 0.968 µM) | 0.78 (≈ 1.89 µM) | COc1c(N2CCNCC2)c(F)cc2c(=O)c(C(=O)O)cn(-c3ccc(O)cc3)c12 |
| 12.5 (≈ 27.6 µM) | 6.25 (≈ 13.8 µM) | 0.78 (≈ 1.72 µM) | 0.78 (≈ 1.72 µM) | 1.56 (≈ 3.44 µM) | COc1c(N2CC3CCCNC3C2)c(F)cc2c(=O)c(C(=O)O)cn(-c3ccc(O)cc3)c12 (stereo not given) |
| 12.5 (≈ 30.3 µM) | 6.25 (≈ 15.2 µM) | 3.13 (≈ 7.59 µM) | 6.25 (≈ 15.2 µM) | 0.4 (≈ 0.97 µM) | C[C@@H]1CN(c2nc3c(cc2F)c(=O)c(C(=O)O)cn3-c2ccc(O)cc2)C[C@H](C)N1 |
| > 50 | 3.13 (≈ 7.9 µM) | 1.56 (≈ 3.94 µM) | 3.13 (≈ 7.9 µM) | 1.56 (≈ 3.94 µM) | O=C(O)c1cn(-c2ccc(O)cc2)c2nc(N3CC4CC3CN4)c(F)cc2c1=O (stereo not given) |
| 12.5 (≈ 29.3 µM) | 6.25 (≈ 14.7 µM) | 0.78 (≈ 1.83 µM) | 0.78 (≈ 1.83 µM) | 0.78 (≈ 1.83 µM) | COc1c(N2C[C@@H](C)[C@H](C)C2)c(F)cc2c(=O)c(C(=O)O)cn(-c3ccc(O)cc3)c12 |
| 12.5 (≈ 31.5 µM) | 50 (≈ 126 µM) | 0.78 (≈ 1.96 µM) | 0.78 (≈ 1.96 µM) | 3.13 (≈ 7.88 µM) | C[C@@H]1C[C@H](N)CN1c1cc2c(cc1F)c(=O)c(C(=O)O)cn2-c1ccc(O)cc1 |
| 6.25 (≈ 14.7 µM) | 3.13 (≈ 7.34 µM) | 0.78 (≈ 1.83 µM) | 0.78 (≈ 1.83 µM) | 0.78 (≈ 1.83 µM) | COc1c(N2C[C@@H](C)[C@@H](C)C2)c(F)cc2c(=O)c(C(=O)O)cn(-c3ccc(O)cc3)c12 |
| 3.13 (≈ 7.15 µM) | 6.25 (≈ 14.3 µM) | 0.2 (≈ 0.457 µM) | 0.4 (≈ 0.914 µM) | 0.2 (≈ 0.457 µM) | CN1CCCC2CN(c3cc4c(cc3F)c(=O)c(C(=O)O)cn4-c3ccc(O)cc3)CC21 (stereo not given) |
| 1.56 (≈ 3.93 µM) | 1.56 (≈ 3.93 µM) | 0.2 (≈ 0.503 µM) | 0.2 (≈ 0.503 µM) | 0.2 (≈ 0.503 µM) | C[C@H]1CN(c2cc3c(cc2F)c(=O)c(C(=O)O)cn3-c2ccc(O)cc2)C[C@H]1N |
| 6.25 (≈ 15.2 µM) | 25 (≈ 60.8 µM) | 0.4 (≈ 0.972 µM) | 0.4 (≈ 0.972 µM) | 1.56 (≈ 3.79 µM) | C[C@H](N)[C@@H]1CCN(c2cc3c(cc2F)c(=O)c(C(=O)O)cn3-c2ccc(O)cc2)C1 |
| 25 (≈ 60.8 µM) | 50 (≈ 122 µM) | 1.56 (≈ 3.79 µM) | 1.56 (≈ 3.79 µM) | 3.13 (≈ 7.61 µM) | C[C@@H](N)[C@H]1CCN(c2cc3c(cc2F)c(=O)c(C(=O)O)cn3-c2ccc(O)cc2)C1 |
